Test results as given in ChEMBL document CHEMBL1123999, “Synthesis and antiviral activity of certain 4- and 4,5-disubstituted 7-[(2-hydroxyethoxy)methyl]pyrrolo[2,3-d]pyrimidines” (J Med Chem, 1988).

What was measured:
Human betaherpesvirus 5 [1] = assay: Inhibitory concentration against human cytomegalovirus (HCMV) in plaque reduction assay; format: functional, organism-based
Summary of the method: (§1)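 HFF monolayers were infected with the Towne strain of HCMV (plaque-purified isolate P0), about 50 PFU in a 0.2 mL inoculum. Compounds were dissolved in the overlay medium, with 100 μM the highest concentration tested. Plaques were counted. I50 was taken from linear regression of percent inhibition against log concentration. Acyclovir, ganciclovir and vidarabine served as positive controls.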

HFF = assay: Cytotoxicity against uninfected human foreskin fibroblast(HFF cells); format: functional, cell-based
Summary of the method: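 Uninfected HFF monolayers in the HCMV plaque assay. Drug-induced cytopathology was scored visually at 35- and 60-fold magnification, on a 0 to 4+ scale, on the day of staining for plaque enumeration. I50 was taken from linear regression of percent inhibition against log concentration.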

[2] = Cytotoxicity against uninfected monkey kidney cells (BSC-1); format: functional, cell-based; details: Cercopithecidae
Summary of the method: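 Uninfected BSC-1 (African green monkey kidney) monolayers, grown in MEM with Earle salts plus 10% FBS, in the HSV-1 plaque assay. Cytopathology was scored visually at 35- and 60-fold magnification, on a 0 to 4+ scale, on the day of staining for plaques. I50 was taken from regression of percent inhibition against log concentration.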

Human alphaherpesvirus 1 = assay: Inhibitory concentration against HSV-1 in plaque reduction assay
Human betaherpesvirus 5 [3] = assay: Inhibitory concentration against human cytomegalovirus (HCMV) in plaque reduction assay at 100 uM concentration; format: functional, organism-based; details: read-out: I50; summary of the method: as §1
[4] = Cytotoxicity against human neoplastic cell line(KB cells); format: functional, cell-based; details: read-out: I50
Summary of the method: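 KB cells (human epidermoid oral carcinoma) grown in MEM with Hanks salts plus 5% fetal bovine serum. Uptake of radioactive precursors into DNA, RNA and protein was measured. I50 values came from linear regression of percent inhibition against log concentration. The three I50 values (DNA, RNA, protein) were averaged. Positive controls were acyclovir, ganciclovir and vidarabine.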

[5] = Inhibition against human neoplastic cell line(KB cells); format: functional, cell-based; details: read-out: I50
Summary of the method: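 KB cells (human epidermoid oral carcinoma) grown in MEM with Hanks salts plus 5% fetal bovine serum. Cytotoxicity read as inhibition of radioactive precursor incorporation into DNA, RNA and protein. I50 for each of the three came from linear regression of percent inhibition against log drug concentration, and the three I50s were averaged. Highest concentration tested 100 μM.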

Row | SMILES | IC50 (Human betaherpesvirus 5 [1]) | IC50 (HFF) | IC50 [2] | IC50 (Human alphaherpesvirus 1) | IC50 (Human betaherpesvirus 5 [1]; read-out: I50) | IC50 (HFF; read-out: I50) | other results
1 | CSc1ncnc2c1c(Br)cn2[C@@H]1O[C@H](CO)[C@@H](O)[C@H]1O | > 100 µM | > 100 µM | – | – | – | – | –
2 | OC[C@H]1O[C@@H](n2ccc3c(N4CCCCC4)ncnc32)[C@H](O)[C@@H]1O | > 100 µM | > 100 µM | – | – | – | – | –
3 | CNc1ncnc2c1ccn2COCCO | > 100 µM | > 100 µM | > 100 µM | > 100 µM | – | – | –
4 | CN(C)c1ncnc2c1ccn2COCCO | > 100 µM | > 100 µM | > 100 µM | > 100 µM | – | – | –
5 | CCNc1ncnc2c1c(Cl)cn2COCCO | > 100 µM | > 100 µM | > 100 µM | > 100 µM | – | – | –
6 | CNc1ncnc2c1c(Cl)cn2COCCO | > 100 µM | > 100 µM | > 100 µM | > 100 µM | – | – | –
7 | COc1ncnc2c1ccn2COCCO | – | > 100 µM | > 100 µM | > 100 µM | – | – | IC50 (Human betaherpesvirus 5 [3]): > 100 µM
8 | CCNc1ncnc2c1c(Br)cn2COCCO | > 100 µM | > 100 µM | > 320 µM | > 320 µM | – | – | –
9 | CNc1ncnc2c1ccn2[C@@H]1O[C@H](CO)[C@@H](O)[C@H]1O | 37 µM | > 100 µM | – | – | – | – | –
10 | CN(C)c1ncnc2c1ccn2[C@@H]1O[C@H](CO)[C@@H](O)[C@H]1O | – | – | – | – | 1.2 µM | 2 µM | –
11 | OC[C@H]1O[C@@H](n2cc(I)c3c(Cl)ncnc32)[C@H](O)[C@@H]1O | – | – | – | – | 31 µM | 13 µM | –
12 | COc1ncnc2c1ccn2[C@@H]1O[C@H](CO)[C@@H](O)[C@H]1O | – | – | – | – | 10 µM | 46 µM | –
13 | OCCOCn1cc(Br)c2c(Cl)ncnc21 | > 100 µM | > 100 µM | > 100 µM | > 100 µM | – | – | –
14 | OC[C@H]1O[C@@H](n2ccc3c(S)ncnc32)[C@H](O)[C@@H]1O | > 100 µM | > 100 µM | – | – | – | – | –
15 | C[Se]c1ncnc2c1ccn2C1O[C@H](CO)[C@@H](O)[C@H]1O (some centres undefined) | 4 µM | 1.5 µM | – | – | – | – | –
16 | NNc1ncnc2c1ccn2C1O[C@H](CO)[C@@H](O)[C@H]1O (some centres undefined) | – | – | – | – | 4 µM | 2 µM | –
17 | OC[C@H]1OC(n2ccc3cncnc32)[C@H](O)[C@@H]1O (some centres undefined) | 0.4 µM | 2 µM | – | – | – | – | –
18 | CN(C)c1ncnc2c1c(Br)cn2C1O[C@H](CO)[C@@H](O)[C@H]1O (some centres undefined) | 16 µM | 10 µM | – | – | – | – | –

Row | SMILES | IC50 (Human betaherpesvirus 5 [1]) | IC50 (HFF) | IC50 [2] | IC50 (Human alphaherpesvirus 1) | IC50 (Human betaherpesvirus 5 [1]; read-out: I50) | IC50 (HFF; read-out: I50) | other results
19 | CNc1ncnc2c1c(Br)cn2C1O[C@H](CO)[C@@H](O)[C@H]1O (some centres undefined) | – | – | – | – | > 100 µM | > 100 µM | –
20 | OC[C@H]1OC(n2cc(Br)c3c(Cl)ncnc32)[C@H](O)[C@@H]1O (some centres undefined) | – | – | – | – | 29 µM | 31 µM | –
21 | OC[C@H]1OC(n2cc(Br)c3c(S)ncnc32)[C@H](O)[C@@H]1O (some centres undefined) | 39 µM | > 100 µM | – | – | – | – | –
22 | OC[C@H]1OC(n2ccc3c(SC4C=CC=CC=C4)ncnc32)[C@H](O)[C@@H]1O (some centres undefined) | > 100 µM | > 100 µM | – | – | – | – | –
23 | OC[C@H]1OC(n2cc(Br)c3cncnc32)[C@H](O)[C@@H]1O (some centres undefined) | – | – | – | – | 23 µM | 31 µM | –
24 | Nc1ncnc2c1c(Br)cn2[C@@H]1O[C@H](CO)[C@@H](O)[C@H]1O | – | – | – | – | 0.5 µM | 4.5 µM | IC50 [4]: 2.3 µM
25 | Nc1ncnc2c1c(I)cn2COCCO | 24 µM | 100 µM | > 100 µM | 100 µM | – | – | IC50 [5]: 1.2 µM
26 | CNc1ncnc2c1c(Br)cn2COCCO | > 100 µM | > 100 µM | > 100 µM | > 100 µM | – | – | –
27 | Nc1ncnc2c1c(Cl)cn2COCCO | 16 µM | > 100 µM | > 100 µM | 77 µM | – | – | IC50 [5]: 0.82 µM
28 | Nc1ncnc2c1c(Br)cn2COCCO | 3.9 µM | 100 µM | > 100 µM | 16 µM | – | – | IC50 [4]: 100 µM
29 | OCCOCn1cc(I)c2c(Cl)ncnc21 | > 100 µM | > 100 µM | > 100 µM | > 100 µM | – | – | –
30 | OCCOCn1cc(Cl)c2c(Cl)ncnc21 | > 100 µM | > 100 µM | > 100 µM | > 100 µM | – | – | –
31 | Nc1ncnc2c1c(Cl)cn2[C@@H]1O[C@H](CO)[C@@H](O)[C@H]1O | – | – | – | – | 4.4 µM | 10 µM | IC50 [4]: 6.5 µM
32 | Nc1nc2c(ncn2COCCO)c(=O)[nH]1 [ACYCLOVIR] | 63 µM | > 100 µM | > 100 µM | 2.6 µM | – | – | –
33 | Nc1nc2c(ncn2COC(CO)CO)c(=O)[nH]1 [GANCICLOVIR] | 8.8 µM | > 100 µM | > 100 µM | 3 µM | – | – | –
34 | O=c1[nH]cnc2c1ccn2[C@@H]1O[C@H](CO)[C@@H](O)[C@H]1O [IMMUNICILLIN H] | – | – | – | – | 3.5 µM | 10 µM | –
35 | Nc1ncnc2c1c(I)cn2[C@@H]1O[C@H](CO)[C@@H](O)[C@H]1O [IODOTUBERCIDIN] | – | – | – | – | 0.4 µM | 2 µM | IC50 [4]: 2.1 µM
36 | Nc1ncnc2c1ccn2[C@@H]1O[C@H](CO)[C@@H](O)[C@H]1O [TUBERCIDIN] | 0.5 µM | 0.4 µM | – | – | – | – | IC50 [4]: 0.6 µM
